Experimental data of several laboratories.
Target: Myosin light chain kinase (MYLK3, Homo sapiens, UniProt Q32MK0)
Sequence (Q32MK0 1-819, as in one of the studies): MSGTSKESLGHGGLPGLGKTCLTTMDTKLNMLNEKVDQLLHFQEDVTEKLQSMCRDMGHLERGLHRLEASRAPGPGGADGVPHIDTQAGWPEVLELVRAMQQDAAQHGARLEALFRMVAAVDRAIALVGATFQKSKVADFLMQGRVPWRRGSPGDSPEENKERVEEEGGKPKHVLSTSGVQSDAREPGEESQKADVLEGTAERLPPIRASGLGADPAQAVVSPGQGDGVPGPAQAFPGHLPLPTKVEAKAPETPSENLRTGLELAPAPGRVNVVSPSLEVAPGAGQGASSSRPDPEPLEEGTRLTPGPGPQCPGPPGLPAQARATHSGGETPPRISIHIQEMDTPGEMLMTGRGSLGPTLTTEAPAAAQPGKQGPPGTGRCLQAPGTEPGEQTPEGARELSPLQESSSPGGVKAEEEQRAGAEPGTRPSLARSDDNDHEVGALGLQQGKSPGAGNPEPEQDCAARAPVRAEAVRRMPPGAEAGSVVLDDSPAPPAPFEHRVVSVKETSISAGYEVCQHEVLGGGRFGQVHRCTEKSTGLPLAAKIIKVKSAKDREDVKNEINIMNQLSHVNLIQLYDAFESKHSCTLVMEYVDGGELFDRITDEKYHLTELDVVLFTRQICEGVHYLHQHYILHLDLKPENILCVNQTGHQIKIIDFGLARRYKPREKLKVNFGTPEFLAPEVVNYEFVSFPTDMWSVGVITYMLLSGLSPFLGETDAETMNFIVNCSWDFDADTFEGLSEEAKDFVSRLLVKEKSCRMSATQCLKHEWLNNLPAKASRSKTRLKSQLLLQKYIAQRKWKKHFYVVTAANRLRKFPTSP

O=C(NCC1CCOCC1)c1n[nH]cc1NC(=O)c1c(F)cccc1F  remaining binding (binding; competition with immobilised ligand; 1 µM): 100%
CC(=O)N1CCC(c2ccc(C(=O)NC3=NCCN3)cc2C(F)(F)F)CC1  remaining binding (cell-free assay; competition with immobilised ligand; 1 µM): 100%
CN(C)c1ncc(F)c(-c2cnn3ncccc23)n1  remaining binding (binding; 1 µM): 77%
O=C(NCCCN1CCOCC1)c1ccc(Nc2nccc(-c3cc4ccccc4s3)n2)cc1  remaining binding (binding; competition with immobilised ligand; 1 µM): 3.6%
C[C@H](c1ccc(F)cc1)N(Cc1cccc(C(=O)O)c1)C(=O)c1cnc2ccccc2c1  remaining binding (cell-free assay; competition with immobilised ligand; 1 µM): 100%
COc1cnc(Nc2cccc(S(N)(=O)=O)c2)nc1N1CCN(c2ccccc2)CC1  remaining binding (binding; competition with immobilised ligand; 1 µM): 97%
C[C@H]1CCN(c2nccc(-c3cnn4ncccc34)n2)C1  remaining binding (binding; 1 µM): 98%
CS(=O)(=O)NCC[C@H](NC(=O)c1cncc2c1cnn2-c1ccc(F)cc1)c1ccnc(S(C)(=O)=O)c1  remaining binding (cell-free assay; competition with immobilised ligand; 1 µM): 100%
O=C(NCCCN1CCOCC1)c1ccc(Nc2ncc(Cl)c(-c3ccc(Cl)s3)n2)cc1  remaining binding (binding; competition with immobilised ligand; 1 µM): 7.9%
Cn1nc(C(=O)NCc2ccc(C(=O)O)cc2)cc1-c1ccc2[nH]ccc2c1  remaining binding (cell-free assay; competition with immobilised ligand; 0.1 µM): 100%
COc1cnc(Nc2cccc(S(N)(=O)=O)c2)nc1N1CCN(c2ccccc2)C(=O)C1  remaining binding (binding; competition with immobilised ligand; 1 µM): 97%
Cc1cnc(Nc2ccc(C(=O)N3CCC(N4CCCC4)CC3)cc2)nc1-c1cc2ccccc2s1  remaining binding (binding; competition with immobilised ligand; 1 µM): 5.1%
CN(c1nccc(-c2cnn3ncccc23)n1)C1CC1  remaining binding (binding; 1 µM): 100%
N#CC1(c2ccccn2)CCN(Cc2cc(C(=O)N3CCCC3)c(=O)n3ccccc23)CC1  remaining binding (cell-free assay; competition with immobilised ligand; 1 µM): 76%
N[C@@H]1CCN(c2nccc(-c3cnn4ncccc34)n2)C1  remaining binding (binding; 1 µM): 100%
C[C@@H]1CN(c2cc(-c3nn(C)c4ccc(OC5(C)CC5)cc34)ncn2)C[C@H](C)O1  remaining binding (cell-free assay; competition with immobilised ligand; 1 µM): 97%
CN(C)c1nccc(-c2cnc3ncccn23)n1  remaining binding (binding; 1 µM): 100%
COc1ncc2cc3ccccc3nc2c1C#N  remaining binding (cell-free assay; competition with immobilised ligand; 5 µM): 96%
CN(C)c1nccc(-c2cnn3ncccc23)n1  remaining binding (binding; 1 µM): 100%
Nc1ncc2c(n1)-c1c([nH]c3ccc(C#CC4CC4)cc13)CCCC2  remaining binding (binding; competition with immobilised ligand; 1 µM): 91%
